The values that follow come from ChEMBL document CHEMBL1125626, “Synthesis and structure-activity relationship of new cephalosporins with amino heterocycles at C-7. Dependence of the antibacterial spectrum and beta-lactamase stability on the pKa of the C-7 heterocycle” (1991).

Values after ≈ are worked out from the molar mass of the structure shown.

One experiment relates to Proteus mirabilis. The experiment in a line: Minimum inhibitory concentration against Proteus mirabilis A18 (inoculum, 10e5 cfu per spot). The format is functional. The method in brief:
(§1)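 MIC in µg/mL, determined in Jewell and Permain growth medium with spot inoculation at 10^5 cfu per spot.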

The test system of experiment [1] is Enterobacter cloacae. The experiment in a line: Minimum inhibitory concentration against Enterobacter cloacae A13 (inoculum, 10e5 cfu per spot). The format is functional. The gist of the method:
as §1

Experiment [2] relates to Escherichia coli. Description: Minimum inhibitory concentration against Escherichia coli A8 (inoculum, 10e5 cfu per spot). It counts as functional. The gist of the method:
as §1

The test system of experiment [3] is Escherichia coli. Description: Minimum inhibitory concentration against Escherichia coli DCO (inoculum, 10e4 cfu per spot). The format is functional. The method in brief: (§2)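 MIC in µg/mL, determined in Jewell and Permain growth medium with spot inoculation at 10^4 cfu per spot. P99 is described as a constitutive type I lactamase producer.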
Experiment [4] has as its system Escherichia coli. The experiment in a line: Minimum inhibitory concentration against Escherichia coli TEM X3 (inoculum, 10e4 cfu per spot)(TEM I type lactamase producer).
Experiment [5] has as its system Enterobacter cloacae. Description: Minimum inhibitory concentration against Enterobacter cloacae P99 (inoculum, 10e4 cfu per spot)(type I lactamase producer). The format is functional. The gist of the method:
as §2

For experiment [6], the system named is Staphylococcus aureus. Description: Minimum inhibitory concentration against Staphylococcus aureus A4 (inoculum, 10e5 cfu per spot). The format is functional. The method in brief: as §1
Another experiment deals with Pseudomonas aeruginosa. The experiment in a line: Minimum inhibitory concentration against Pseudomonas aeruginosa A21 (inoculum, 10e5 cfu per spot). It counts as functional. The method in brief: as §1
Experiment [7] concerns Escherichia coli. The experiment in a line: Minimum inhibitory concentration against Escherichia coli DC2 (inoculum, 10e4 cfu per spot). The format is functional. The method in brief: as §2
The subject of experiment [8] is Klebsiella aerogenes. Description: Minimum inhibitory concentration against Klebsiella aerogenes X5L (inoculum, 10e4 cfu per spot). It counts as functional. The gist of the method:
as §2

For a further experiment, the system named is Serratia marcescens. The experiment in a line: Minimum inhibitory concentration against Serratia marcescens A16 (inoculum, 10e5 cfu per spot). It counts as functional. The method in brief: as §1
For experiment [9], the system named is Enterobacter cloacae. Description: Minimum inhibitory concentration against Enterobacter cloacae P99 (inoculum, 10e4 cfu per spot). It counts as functional. The gist of the method:
as §2

The test system of another experiment is Streptococcus pyogenes. The experiment in a line: Minimum inhibitory concentration against Streptococcus pyogenes (inoculum, 10e5 cfu per spot) A1. It counts as functional. The gist of the method:
as §1

The subject of another experiment is Proteus vulgaris. The experiment in a line: Minimum inhibitory concentration against Proteus vulgaris Pv9 (inoculum, 10e5 cfu per spot).
In experiment [10] the test system is Escherichia coli. The experiment in a line: Minimum inhibitory concentration against Escherichia coli X4 (inoculum, 10e4 cfu per spot).
The subject of another experiment is Klebsiella pneumoniae. The experiment in a line: Minimum inhibitory concentration against Klebsiella pneumoniae A24 (inoculum, 10e5 cfu per spot). It counts as functional. The method in brief: as §1
The test system of experiment [11] is Staphylococcus aureus. Description: Minimum inhibitory concentration against Staphylococcus aureus A6 (inoculum, 10e5 cfu per spot). The format is functional. The method in brief:
as §1

The test system of experiment [12] is Klebsiella aerogenes. The experiment in a line: Minimum inhibitory concentration against Klebsiella aerogenes X6 (inoculum, 10e4 cfu per spot). It counts as functional. The method in brief: as §2
The subject of experiment [13] is Staphylococcus aureus. The experiment in a line: (§3) Minimum inhibitory concentration against Staphylococcus aureus A5(inoculum, 10e5 cfu per spot). It counts as functional. The gist of the method:
as §1

Experiment [14] deals with Enterobacter cloacae. Description: Minimum inhibitory concentration against Enterobacter cloacae A13(inoculum, 10e2 cfu per spot).
The subject of experiment [15] is Enterobacter cloacae. Description: Minimum inhibitory concentration against Enterobacter cloacae A13(inoculum, 10e5 cfu per spot). It counts as functional. The settings on record: in the assay text read “10e2 cfu per spot” for “10e5 cfu per spot”.
Experiment [16] can be described thus: as §3. It counts as functional. The gist of the method:
as §1

What is called MIC is the least concentration at which growth counts as inhibited. A high value points to a need for much substance.

As to `CC(=O)OCC1=C(C(=O)OC(c2ccccc2)c2ccccc2)N2C(=O)[C@@H](Nc3nc4cc(C(F)(F)F)ccc4[nH]3)C2SC1` (some centres not stated), the minimal inhibitory concentration (MIC) is 128 µg/mL (≈ 206 µM) against Proteus mirabilis; > 256 µg/mL in the experiment with Enterobacter cloacae [1]; 32 µg/mL (≈ 51.4 µM) with Escherichia coli [2]; 32 µg/mL (≈ 51.4 µM) in the experiment with Escherichia coli [3]; 32 µg/mL (≈ 51.4 µM) against Escherichia coli [4]; > 256 µg/mL in the experiment with Enterobacter cloacae [5]. The minimum inhibitory concentration (MIC) with Staphylococcus aureus [6] is 128 µg/mL (≈ 206 µM); against Pseudomonas aeruginosa it was > 256 µg/mL; in the experiment on Escherichia coli [7], 0.12 µg/mL (≈ 0.193 µM); against Klebsiella aerogenes [8], > 256 µg/mL; against Serratia marcescens, > 256 µg/mL; in the experiment on Enterobacter cloacae [9] it was 32 µg/mL (≈ 51.4 µM). Also, the minimal inhibitory concentration (MIC) in the experiment with Streptococcus pyogenes was 1 µg/mL (≈ 1.61 µM); against Proteus vulgaris it was > 256 µg/mL; against Escherichia coli [10], 32 µg/mL (≈ 51.4 µM); in the experiment with Klebsiella pneumoniae, 32 µg/mL (≈ 51.4 µM); in the experiment on Staphylococcus aureus [11], 2 µg/mL (≈ 3.21 µM); with Klebsiella aerogenes [12], 64 µg/mL (≈ 103 µM).

In the case of `CC1=C(C(=O)OC(c2ccccc2)c2ccccc2)N2C(=O)[C@@H](Nc3nc4ccccc4s3)C2SC1` (some centres not stated), the minimum inhibitory concentration (MIC) is 1000 µg/mL (≈ 1950 µM) in the experiment with Proteus mirabilis; > 1000 µg/mL against Escherichia coli [2]; 1 µg/mL (≈ 1.95 µM) against Staphylococcus aureus [13]; > 1000 µg/mL in the experiment with Pseudomonas aeruginosa; > 1000 µg/mL against Serratia marcescens; 40 µg/mL (≈ 77.9 µM) in the experiment on Streptococcus pyogenes. Moreover, the MIC with Enterobacter cloacae [14] was > 1000 µg/mL.

For `CC(=O)OCC1=C(C(=O)OC(C)(C)C)N2C(=O)[C@@H](Nc3nc4cc[nH]cc-4n3)C2SC1` (some centres not stated), the MIC in the experiment with Proteus mirabilis is 16 µg/mL (≈ 35.9 µM); in the experiment on Enterobacter cloacae [1], 32 µg/mL (≈ 71.8 µM); in the experiment with Escherichia coli [2], 8 µg/mL (≈ 18 µM); against Escherichia coli [3], 4 µg/mL (≈ 8.98 µM); with Escherichia coli [4], 32 µg/mL (≈ 71.8 µM); with Enterobacter cloacae [5], > 256 µg/mL. Moreover, the MIC in the experiment with Staphylococcus aureus [6] was 256 µg/mL (≈ 575 µM); in the experiment with Pseudomonas aeruginosa it was > 256 µg/mL; against Escherichia coli [7], 0.5 µg/mL (≈ 1.12 µM); against Klebsiella aerogenes [8], > 256 µg/mL; against Serratia marcescens, > 256 µg/mL; in the experiment with Enterobacter cloacae [9], 2 µg/mL (≈ 4.49 µM). The minimal inhibitory concentration (MIC) was 8 µg/mL (≈ 18 µM) in the experiment on Streptococcus pyogenes; > 256 µg/mL in the experiment on Proteus vulgaris; 2 µg/mL (≈ 4.49 µM) against Escherichia coli [10]; 32 µg/mL (≈ 71.8 µM) with Klebsiella pneumoniae; 256 µg/mL (≈ 575 µM) with Staphylococcus aureus [11]; 8 µg/mL (≈ 18 µM) with Klebsiella aerogenes [12].

As to `CC1=C(C(=O)OC(c2ccccc2)c2ccccc2)N2C(=O)[C@@H](Nc3nc4ccccc4[nH]3)C2SC1` (some centres not stated), the minimum inhibitory concentration (MIC) is 8 µg/mL (≈ 16.1 µM) with Proteus mirabilis; 8 µg/mL (≈ 16.1 µM) with Escherichia coli [2]; 8 µg/mL (≈ 16.1 µM) in the experiment with Enterobacter cloacae [15]; 8 µg/mL (≈ 16.1 µM) in experiment [16]; > 1000 µg/mL against Pseudomonas aeruginosa; 200 µg/mL (≈ 403 µM) with Serratia marcescens. For the same compound, the MIC with Streptococcus pyogenes and in the experiment with Staphylococcus aureus [11] was 40 µg/mL (≈ 80.5 µM) throughout.

As to `CC(=O)OCC1=C(C(=O)OC(c2ccccc2)c2ccccc2)N2C(=O)[C@@H](Nc3nc4cc(CN)ccc4[nH]3)C2SC1` (some centres not stated), the MIC came out at 32 µg/mL (≈ 54.8 µM) against Proteus mirabilis; 256 µg/mL (≈ 439 µM) in the experiment with Enterobacter cloacae [1]; 0.12 µg/mL (≈ 0.206 µM) with Escherichia coli [2]; 0.12 µg/mL (≈ 0.206 µM) against Escherichia coli [3]; 2 µg/mL (≈ 3.43 µM) in the experiment with Escherichia coli [4]; 64 µg/mL (≈ 110 µM) in the experiment on Enterobacter cloacae [5]. Moreover, the MIC in the experiment with Staphylococcus aureus [6] is 32 µg/mL (≈ 54.8 µM); against Pseudomonas aeruginosa, > 256 µg/mL; against Escherichia coli [7], 0.06 µg/mL (≈ 0.103 µM); against Klebsiella aerogenes [8], 32 µg/mL (≈ 54.8 µM); against Serratia marcescens, > 256 µg/mL; against Enterobacter cloacae [9], 0.12 µg/mL (≈ 0.206 µM). Further, the MIC in the experiment with Streptococcus pyogenes was 0.5 µg/mL (≈ 0.857 µM); against Proteus vulgaris, 64 µg/mL (≈ 110 µM); in the experiment with Escherichia coli [10] it was 0.12 µg/mL (≈ 0.206 µM); with Klebsiella pneumoniae it was 1 µg/mL (≈ 1.71 µM); with Staphylococcus aureus [11], 4 µg/mL (≈ 6.85 µM); in the experiment with Klebsiella aerogenes [12] it was 0.25 µg/mL (≈ 0.428 µM).

Regarding `CC(=O)Nc1ccc2[nH]c(N[C@@H]3C(=O)N4C(C(=O)OC(C)(C)C)=C(COC(C)=O)CSC34)nc2c1` (some centres not stated), the MIC is 8 µg/mL (≈ 16 µM) with Proteus mirabilis; > 256 µg/mL in the experiment with Enterobacter cloacae [1]; 1 µg/mL (≈ 1.99 µM) in the experiment with Escherichia coli [2]; 1 µg/mL (≈ 1.99 µM) against Escherichia coli [3]; 16 µg/mL (≈ 31.9 µM) against Escherichia coli [4]; > 256 µg/mL against Enterobacter cloacae [5]. In addition, the minimal inhibitory concentration (MIC) is 256 µg/mL (≈ 510 µM) with Staphylococcus aureus [6]; > 256 µg/mL with Pseudomonas aeruginosa; 0.12 µg/mL (≈ 0.239 µM) in the experiment with Escherichia coli [7]; > 256 µg/mL against Klebsiella aerogenes [8]; > 256 µg/mL in the experiment with Serratia marcescens; 2 µg/mL (≈ 3.99 µM) in the experiment on Enterobacter cloacae [9]. Further, the MIC in the experiment on Streptococcus pyogenes worked out at 4 µg/mL (≈ 7.98 µM); with Proteus vulgaris, 128 µg/mL (≈ 255 µM); with Escherichia coli [10], 1 µg/mL (≈ 1.99 µM); against Klebsiella pneumoniae it was 32 µg/mL (≈ 63.8 µM); against Staphylococcus aureus [11], 8 µg/mL (≈ 16 µM); in the experiment on Klebsiella aerogenes [12], 2 µg/mL (≈ 3.99 µM).
